Test results reported in PubChem BioAssay AID624397 (The Scripps Research Institute Molecular Screening Center, 2012).

tested on: MCF7 proliferation, sulforhodamine B absorbance, 7-10 days; assay: breast cancer cell growth suppression – MCF7, absorbance, set 2, counter-screen for AHR activator project, late-stage follow-up (AID 624397)
Outline: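 System: MCF7 human ER-positive breast cancer cells; Buffer or medium: a-MEM growth medium with 10% fetal bovine serum; Timing: dosing from 24 h after plating, renewed every 48 h, 37 °C; Measured by: SRB absorbance at 490 nm, 650 nm background removed; Repeats: at least triplicates.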

SMILES | IC50 [µM]
Cc1ccc(-c2cc(-c3cccc(F)c3)n[nH]2)c(O)c1 | 3
Cc1ccc(-c2cc(-c3ccc(F)cc3)n[nH]2)c(O)c1 | 3
Cc1ccc(-c2cc(-c3ccc(Cl)cc3)n[nH]2)c(O)c1 | 3
